Screens (PubChem)
PP1 counter: PP1-alpha phosphatase inhibitors, primary screen, counter-screen for PP5 inhibitor project, biochemical, fluorescence, OMFP substrate, single point | purified PP1alpha | inhibition, % at 6.7 µM | 320,000 compounds, 0.9% hits;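 active = inhibition above the mean inhibition of all tested compounds plus 3 SD, computed separately for each screening campaign, cut at about 15% in these data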
Target sequence (P62136 whole entry, looked up): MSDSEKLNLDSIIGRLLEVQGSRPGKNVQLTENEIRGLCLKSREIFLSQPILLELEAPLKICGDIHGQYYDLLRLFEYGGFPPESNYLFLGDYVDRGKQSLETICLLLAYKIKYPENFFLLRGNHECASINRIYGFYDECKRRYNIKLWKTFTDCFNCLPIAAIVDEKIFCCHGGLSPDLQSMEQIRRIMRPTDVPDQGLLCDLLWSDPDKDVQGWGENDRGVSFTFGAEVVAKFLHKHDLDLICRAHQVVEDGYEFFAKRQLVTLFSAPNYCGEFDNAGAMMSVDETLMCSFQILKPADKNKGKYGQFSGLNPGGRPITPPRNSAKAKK
TDP2 inh: human TDP2 enzyme inhibitors, primary screen, biochemical, epi absorbance, recombinant enzyme; inhibition, % at 12.8 µM; Tyrosyl-DNA phosphodiesterase 2 (Homo sapiens), O95551; T5PNP hydrolysis, p-nitrophenol absorbance 415 nm; 370,000 compounds, 0.34% hits; AID 720702, 2013;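 active = inhibition above the mean of all tested compounds plus 3 SD, set per campaign, cut at about 25% in these data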;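 also: 0% = DMSO with enzyme and 100% = buffer with substrate but no TDP2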
Target sequence (O95551 whole entry, looked up): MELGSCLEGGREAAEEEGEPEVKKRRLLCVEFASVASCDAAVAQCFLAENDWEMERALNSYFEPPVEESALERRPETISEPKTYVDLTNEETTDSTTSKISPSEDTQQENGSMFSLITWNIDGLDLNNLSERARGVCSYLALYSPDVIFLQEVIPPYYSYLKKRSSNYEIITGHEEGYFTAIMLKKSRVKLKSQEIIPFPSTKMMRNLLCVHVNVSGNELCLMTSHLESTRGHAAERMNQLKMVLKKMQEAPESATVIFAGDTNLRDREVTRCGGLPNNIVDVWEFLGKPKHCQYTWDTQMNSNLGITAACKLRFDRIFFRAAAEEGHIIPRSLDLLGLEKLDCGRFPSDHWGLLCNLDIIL
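System: recombinant human TDP2 / Amount: 120 nM TDP2 per well / Also added: 5 mM T5PNP chromogenic substrate / Doses: 12.8 µM single point, 1% DMSO / Incubation: 2 h at 37 °C / Detection: p-Nitrophenol epi absorbance / Evaluation: % inhibition relative to enzyme-containing and enzyme-free wells / Repeats: singlicate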
Apaf-1 inh: inhibitors of human Apaf-1 apoptosome, primary screen, biochemical, DEVD-Rh110 fluorescence, uHTS | AID 489030, 2010 | 330,000 compounds, 0.71% hits | inhibition, % at 20 µM | Apoptotic protease-activating factor 1 (Homo sapiens), O14727 | reconstituted apoptosome caspase-3 activity; active = inhibition of at least 40% at 20 µM;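 also: plate controls were DMSO wells for no effect and DEVD-CHO caspase inhibitor wells for full effect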
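Material: reconstituted apoptosome with Apaf-1, cytochrome c, caspase-9, procaspase-3, dATP / Buffer or medium: pH 7.5 Hepes buffer with CHAPS, BSA, DTT / Also added: cytochrome c with DEVD-Rh110 / Schedule: compound with Apaf-1, dATP, procaspase-3 30 min, then 50 min reaction, room temperature / Technique: rhodamine 110 fluorescence at Ex 480/Em 540 nm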
GSTO1 inh: inhibitors of recombinant GSTO1, primary screen, counter-screen for RBBP9 inhibitor project, biochemical, fluorescence polarization | Glutathione S-transferase omega-1 (Homo sapiens), P78417 | activity-based probe fluorescence polarization | inhibition, % at 5.96 µM | 300,000 compounds, 1.1% hits | AID 1974, 2009;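 active = inhibition above the campaign mean inhibition plus 3 SD, cut at about 35% in these data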;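 also: 0% = GSTO1-1 with DMSO and 100% = wells lacking GSTO1-1 enzyme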
PP5 inh: PP5 phosphatase inhibitors, primary screen, biochemical, fluorescence; Serine/threonine-protein phosphatase 5 (Homo sapiens), P53041; 320,000 compounds, 0.18% hits; purified PP5c, OMFP substrate fluorescence; inhibition, % at 6.7 µM; AID 1987, 2009;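 active = inhibition above the campaign's mean inhibition across all tested compounds plus 3 SD, cut at about 9.5% in these data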;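 also: 0% = DMSO only and 100% = 100 µM cantharidin control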
Starred values were filed as active, the others as inactive. Rows were chosen to be rich in hits. Some 2.1% of all compounds tested hit in one or more screens of this group.

N#Cc1c(NC(=O)c2ccco2)sc2c1CCC2 was read as PP1 counter -1.0, TDP2 inh 17.4, Apaf-1 inh -14.2, GSTO1 inh 36.3* and PP5 inh 0.2.
Screening O=[N+]([O-])c1c(NCCCO)cc(SCc2ccco2)c2nonc12 returned PP1 counter 1.5, TDP2 inh 21.3, Apaf-1 inh 9.7, GSTO1 inh 35.2* and PP5 inh -1.4.
COc1ccc2[nH]c3c4c(ccc3c2c1)C(=O)C=CC4=O was read as TDP2 inh 24.4 and Apaf-1 inh 45.2*.
CCCC1CCC2(CCC(=O)N2CCO)CC1 (centres undefined) was read as TDP2 inh -4.6.
For CC(c1nc2ccccc2n1Cc1ccccc1)n1c(-c2cnccn2)nc2ccccc21 (centres undefined) the results were TDP2 inh -7.0.
For CC(C)c1ccc(NS(=O)(=O)c2ccc3[nH]cc(C(=O)N4CCC(C(N)=O)CC4)c(=O)c3c2)cc1 the results were PP1 counter 9.7, TDP2 inh 13.6, Apaf-1 inh 8.1, GSTO1 inh 55.2* and PP5 inh 1.4.
For CCOc1ccc(NS(=O)(=O)c2ccc3[nH]cc(C(=O)N(CC)CC)c(=O)c3c2)cc1 the results were PP1 counter -0.6, TDP2 inh 3.0, Apaf-1 inh -2.1, GSTO1 inh 36.1* and PP5 inh 0.6.
For CC1=NN(C(N)=S)C(=O)C1N=Nc1ccc(C)cc1C (centres undefined) the results were PP1 counter 6.5, TDP2 inh -2.9, Apaf-1 inh -10.9, GSTO1 inh -25.5 and PP5 inh 2.6.
C[C@H](NC(=O)c1cc2c(cn1)[nH]c1ccccc12)C(=O)O was read as TDP2 inh 1.0 and Apaf-1 inh 5.3.
For CCN1CCN(c2ccc(NC(=O)CCc3c(C)nc4c(-c5ccccc5)c(C)nn4c3C)cc2)CC1 the results were PP1 counter 0.5, TDP2 inh -6.7, Apaf-1 inh 48.5*, GSTO1 inh 0.8 and PP5 inh 0.6.
For CC(=O)C1=C(C)NC(=S)NC1c1ccccc1 (centres undefined) the results were TDP2 inh 9.4.
Screening Oc1ccc(/C=N/Nc2nc(N3CCCC3)nc(N3CCCC3)n2)cc1O returned PP1 counter -3.5, TDP2 inh 2.4, Apaf-1 inh 6.1, GSTO1 inh 56.1* and PP5 inh -2.3.
CCNC(=O)O[C@@H]1C=C[C@@H](C#Cc2ccc(C(C)(C)C)cc2)O[C@@H]1COC(C)=O was read as TDP2 inh 1.7.
For N#Cc1cccc(NC(=O)OC2CCC23CCC(c2ccccc2)CC3)c1 (centres undefined) the results were TDP2 inh 2.8.
Cc1c(OCC(=O)NC(Cc2ccc(Cl)cc2)C(=O)O)ccc2c(-c3ccccc3)cc(=O)oc12 (centres undefined) was read as PP1 counter 17.2*, TDP2 inh -10.1, Apaf-1 inh -4.1, GSTO1 inh -15.7 and PP5 inh -8.0.
For NNC(=O)c1oc2nc(-c3ccco3)cc(-c3ccco3)c2c1N the results were PP1 counter 5.7, TDP2 inh 3.0, Apaf-1 inh 8.0, GSTO1 inh 52.1* and PP5 inh 3.3.
Screening O=C(O)C(c1ccccc1)N1C(=O)c2ccccc2C1=O (centres undefined) returned PP1 counter -3.2, TDP2 inh 12.8, Apaf-1 inh 1.8, GSTO1 inh 8.5 and PP5 inh 2.1.
`CCC(Sc1nc2ccccc2o1)C(=O)Nc1nnc(C)s1` (centres undefined) gave PP1 counter 1.4, TDP2 inh 2.7, Apaf-1 inh 7.1, GSTO1 inh 43.7* and PP5 inh 3.3.
`Cc1ccc(OC(=O)c2sc(Cl)nc2C)cc1C` gave PP1 counter 0.4, TDP2 inh -5.8, Apaf-1 inh 1.1, GSTO1 inh 35.5* and PP5 inh 0.5.
For COC(=O)c1ccc(-n2c(C)cc(C(=O)CCl)c2C)cc1 the results were PP1 counter -1.8, TDP2 inh 15.3, Apaf-1 inh -4.9, GSTO1 inh 87.3* and PP5 inh -1.1.
`CC(=NN1CCN(Cc2ccccc2Cl)CC1)c1ccc(O)cc1` gave TDP2 inh -8.6.
Fc1cccc(CCN2CCNC[C@@H]2c2ccccc2)c1 was read as PP1 counter -0.4, TDP2 inh -5.1, Apaf-1 inh 14.0 and PP5 inh 1.6.
`C#CCOCCOCCOCCNc1nc(N2CCN(C(=O)C(Cc3cc4ccccc4[nH]3)n3cc(C(N)C(C)CC)nn3)CC2)nc(N2CCN(C(=O)C(Cc3cc4ccccc4[nH]3)n3cc(C(N)C(C)CC)nn3)CC2)n1` (centres undefined) gave PP1 counter 27.2*, Apaf-1 inh 37.3, GSTO1 inh 4.4 and PP5 inh 3.7.
For Cc1cc(C)c2nc(NNC(=O)c3ccc(S(=O)(=O)N4CC(C)CC(C)C4)cc3)sc2c1 (centres undefined) the results were PP1 counter 16.2*, TDP2 inh -10.8, Apaf-1 inh 1.2, GSTO1 inh -10.3 and PP5 inh 5.1.
`CCOc1cccc2sc(N(CCCN(C)C)C(=O)c3ccc(S(=O)(=O)N(CC)Cc4ccccc4)cc3)nc12` gave PP1 counter 13.2, TDP2 inh -5.0, Apaf-1 inh 67.2*, GSTO1 inh 6.4 and PP5 inh 5.4.
Screening O=C(O)c1ccc(/C=C2/SC(=S)N(Cc3ccccc3)C2=O)cc1 returned TDP2 inh -0.6.
Cc1cc2c(s1)c1cnn(Cc3cc(F)c(F)cc3F)c(=O)c1n2C was read as TDP2 inh -3.8.
